SIAE primary = inhibitors of human sialic acid acetylesterase SIAE; Q9HAT2; SIAE FP-Rh probe binding, fluorescence polarization; inhibition, % at 9.66 µM; actives 0.69% (n = 370,000);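 active means inhibition above a cutoff: mean of compounds within the control limits plus 3 SD of those, cut at about 17% in these data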
HTRA1 inhibitor = blocks human HTRA1 serine peptidase; Q92743; recombinant HTRA1, FP-rhodamine activity-based probe, fluorescence polarization; inhibition, % at 5.96 µM; actives 0.5% (n = 340,000); in the data active means inhibition above about 36%
Target sequence (Q92743 whole entry, looked up): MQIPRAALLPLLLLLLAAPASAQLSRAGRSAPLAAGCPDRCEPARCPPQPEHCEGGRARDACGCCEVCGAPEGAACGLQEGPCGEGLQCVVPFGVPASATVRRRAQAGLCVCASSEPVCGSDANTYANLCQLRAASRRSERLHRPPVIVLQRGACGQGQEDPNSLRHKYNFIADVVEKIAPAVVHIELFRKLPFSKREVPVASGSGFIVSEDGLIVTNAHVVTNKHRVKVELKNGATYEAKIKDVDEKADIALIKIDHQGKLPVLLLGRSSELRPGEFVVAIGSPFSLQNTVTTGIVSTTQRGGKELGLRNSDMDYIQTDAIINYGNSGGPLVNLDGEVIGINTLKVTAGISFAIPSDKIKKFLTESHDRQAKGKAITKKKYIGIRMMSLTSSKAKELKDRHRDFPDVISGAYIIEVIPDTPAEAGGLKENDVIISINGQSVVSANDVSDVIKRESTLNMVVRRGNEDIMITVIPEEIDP
mABHD4 FP = ABHD4 (mouse) inhibition, primary FP screen | purified mABHD4, FP-Rh probe fluorescence polarization | inhibition, % at 8.92 µM | actives 0.54% (n = 370,000);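 active means inhibition exceeding the mean over every tested compound plus 3 SD, cut at about 30% in these data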
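Material: mouse ABHD4 enzyme, wild type; Benchmarks: S159A mutant high control, sample median low control; Buffer or medium: HEPES pH 7.0, NaCl, Pluronic buffer; Signal: fluorescence polarization; Read-out: percent inhibition of probe binding, normalized to plate controls; Timing: pre-incubation 45 min, probe exposure 60 min, at 25 °C; Dosing: 8.92 µM, single dose.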
TCR-CD3 inh = human TCR-CD3 binding inhibition; actives 0.37% (n = 360,000); TAMRA-labeled TCR probe fluorescence, biochemical; inhibition, % at 9.4 µM; in the data active means inhibition above about 19%;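 further: recombinant mutant TCR 2C K166C tagged with TAMRA read by polarization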
PRMT1 FP inh = blocks human protein arginine methyltransferase 1. Q99873. recombinant PRMT1, activity-based probe fluorescence polarization. inhibition, % at 2.79 µM. actives 1.3% (n = 370,000). AID 652257;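 active means inhibition above about 21% made by adding two undisclosed values, limit read from the data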
SIAE confirm = confirmation of human SIAE inhibitors; shares compounds with SIAE primary; SIAE FP-Rh activity-based probe, fluorescence polarization; inhibition, % at 9.66 µM; actives 13% (n = 2,300);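 active means mean inhibition of the replicates above the hit cutoff set in the primary screen, cut at about 17% in these data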;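 further: inhibitors lower polarization as more probe stays unbound to SIAE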
Large screens that a line does not name were inactive (follow-up assays come after a bar, where shown). This is a sample that favours compounds with a hit; in the whole collection about 2.5% have one here.

CCOC(=O)[C@@]12CCC3=C1N(CCC3)C(=O)[C@H](CC(=O)NCc1cccc(C(F)(F)F)c1)C2	none (no result: HTRA1 inhibitor, TCR-CD3 inh)
NC(=NC(=O)/C=C/c1ccccc1Br)N(CC#Cc1ccccc1)CC#Cc1ccccc1	none (no result: HTRA1 inhibitor, TCR-CD3 inh)
Oc1ccc(/C=N/Nc2ccc3ccccc3c2)c(O)c1	SIAE primary 21.5 | SIAE confirm inactive
COc1ccc(/C=N/Nc2nc3ccccc3[nH]2)c(OC)c1OC	SIAE primary 21 | SIAE confirm inactive
Cc1cc(NC(=O)CSc2nnc(COc3ccccc3)n2Cc2ccco2)no1	none
Cc1ccccc1CN1CCCCC(NC(=O)c2ccc3ccccc3c2)C1=O (centres undefined)	none (no result: HTRA1 inhibitor, TCR-CD3 inh)
O=C1CCC[C@H]2Cc3nc4ccccc4cc3C[C@]23CCCN13	none (no result: HTRA1 inhibitor, TCR-CD3 inh)
COc1ccc(Cc2nnc(N)s2)cc1	SIAE primary 17 | SIAE confirm inactive
O=C(NCCNC(=O)c1ccccc1O)c1ccccc1O	none
CN1C(=O)C(=O)N(CC(=O)Nc2ccccc2OC(F)F)C1=O	none
COc1ccc(/C(C)=N/OCC(=O)N=Nc2c(O)[nH]c3ccccc23)cc1	SIAE primary 21 | SIAE confirm inactive
COc1ccc2c(c1)-c1nc(NC(=O)c3ccco3)sc1CC2	SIAE primary 19.2 | SIAE confirm inactive
Cc1ccccc1OCC(=O)NN1C(=O)C2C3C=CC(O3)C2C1=O (centres undefined)	none
COCCN1Cc2cc(C(=O)OC)c3c(c2C1=O)c1cc(OC)ccc1n3S(=O)(=O)c1ccc(C)cc1	none (no result: HTRA1 inhibitor)
Cc1ccccc1NC(=S)N1CCN(c2ccccc2)CC1	SIAE primary 17.8 | SIAE confirm inactive
Cc1cc2oc(C(=O)N3CCN(CCc4ccccn4)CC3)c(C)c2cc1C	SIAE primary 23.9 | SIAE confirm inactive
CCOC(=O)c1cc2c(ccn2C)n1Cc1cc(C)ccc1C	none
CCCC(=O)N(c1ccc2oc(C)c(C(C)=O)c2c1)S(=O)(=O)c1ccc(C(=O)O)cc1	none
NC(=O)CC(NC(=O)Cc1ccc(Cl)cc1)c1ccc(NC2CCCCC2)c([N+](=O)[O-])c1 (centres undefined)	SIAE primary 20 | SIAE confirm inactive
COc1ccc(NC(=O)CC2C(=O)N(C)C(=S)N2Cc2ccco2)cc1 (centres undefined)	SIAE primary 19.8 | SIAE confirm inactive
N#Cc1cccc(NC(=O)CSc2ccc3c4c(cccc24)C(=O)c2ccccc2-3)c1	SIAE primary 57 | SIAE confirm 48
CCC(c1nnc(SCC(=O)NC2CCCCC2)n1Cc1ccccc1)N(C)C (centres undefined)	SIAE primary 19 | SIAE confirm inactive
O=[N+]([O-])c1ccc2c(c1)C=C1CCCCC1(N1CCCC1)O2 (centres undefined)	SIAE primary 21 | SIAE confirm inactive
CCCC(=O)OC12CCCN(C1)/C(=C/c1cccc(Cl)c1)C2 (centres undefined)	none (no result: HTRA1 inhibitor, TCR-CD3 inh)
CCOc1ccc(S(=O)(=O)NCCC(=O)OCN2C(=O)c3ccccc3C2=O)cc1	SIAE primary 18 | SIAE confirm inactive
Cc1ccc(-c2ccccc2NC(=O)C2C3C=CC(C3)C2C(=O)O)o1 (centres undefined)	none
COc1ccc(CCNC2CC(=O)N(C)C2=O)cc1OC (centres undefined)	none
COc1ccc(-c2cc(-c3c(O)c(OC)c4occc4c3OC)[nH]n2)cc1	SIAE primary 22 | SIAE confirm inactive
Cn1cnnc1SCC(=O)c1cc2ccccc2oc1=O	SIAE primary 18.4 | SIAE confirm inactive
Cc1ccccc1C(=O)N(C)[C@H]1C[C@H]2c3[nH]c4c(-c5ccc6c(c5)OCO6)cccc4c3CCN2C(=O)[C@H]1[C@H](C)O	none (no result: HTRA1 inhibitor)
Oc1ccc(/C=N/Nc2ccnc3cc(Cl)ccc23)c(O)c1	SIAE primary 27 | SIAE confirm 36
CC(=O)Nc1ccc(S(=O)(=O)Nc2nc3ccccc3nc2Nc2ccc3ccccc3c2)cc1	none
CCc1ccc(/C=C2/SC(N3CCOCC3)=NC2=O)cc1	SIAE primary 18 | SIAE confirm inactive
CCCCCn1cc(CCC(=O)Nc2ccc(N(C)c3ccccn3)cc2)c2ccccc21	SIAE primary 26 (no result: HTRA1 inhibitor) | SIAE confirm 27
Cc1cc(Br)ccc1OCCCN1CCC(C(O)(c2ccccc2)c2ccccc2)CC1	none (no result: HTRA1 inhibitor, TCR-CD3 inh)
COc1ccc(Nc2cc(C)nc3ccc(OC)cc23)cc1	SIAE primary 19 | SIAE confirm inactive
O=C(N[C@@H](Cc1cccnc1)C(=O)N1CCC[C@H]1C(=O)NCCc1ccccc1Cl)C1CCCC1	none (no result: HTRA1 inhibitor)
O=C(Nc1ccc(NC(=O)c2ccccc2Cl)c(Cl)c1)c1ccccn1	none (no result: HTRA1 inhibitor, TCR-CD3 inh)

Screening results as filed in PubChem BioAssay.
